Laboratory results reported in ChEMBL document CHEMBL1126160, “Synthesis and structure-activity relationships of 7-diazabicycloalkylquinolones, including danofloxacin, a new quinolone antibacterial agent for veterinary medicine” (J Med Chem, 1992).
Values after ≈ are worked out from the molar mass of the structure shown.

Assays:
Format in all cases: functional
Staphylococcus aureus = assay: In vitro antibacterial activity against aerobically grown Staphylococcus aureus (54B004)
How it was run: (§1)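 Agar dilution MICs. Aerobic strains were tested on brain heart infusion agar and incubated aerobically at 37 °C for 18–20 h.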

Pasteurella multocida = assay: In vitro antibacterial activity against aerobically grown Pasteurella multocida (59A006); how it was run: as §1
Clostridium perfringens = assay: microbe, parasite or virus in culture
[1] = system: Actinobacillus pleuropneumoniae; assay: In vitro antibacterial activity against anaerobically grown Actinobacillus pleuropneumoniae ([…])
How it was run: (§2)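 Agar dilution MICs. Anaerobic strains were tested on tryptose agar with 5% bovine blood and incubated 48 h at 39 °C in an anaerobe chamber under N2/CO2/H2 (80:10:10).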

Phocaeicola vulgatus = assay: In vitro antibacterial activity against anaerobically grown Bacteroides vulgatus (78D029); how it was run: as §2
Salmonella enterica = assay: In vitro antibacterial activity against aerobically grown Salmonella choleraesuis (58B015)
Escherichia coli [2] = assay: In vitro antibacterial activity against aerobically grown Escherichia coli (51A538); how it was run: as §1
[3] = In vitro evaluation for antibacterial activity against anaerobically grown Treponema hyodysenteriae (94A007); conditions: Brachyspira hyodysenteriae
Trueperella pyogenes = assay: In vitro antibacterial activity against anaerobically grown Actinomyces pyogenes (14D002); how it was run: as §2
Escherichia coli [4] = assay: Escherichia coli DNA cleavage endpoint value which is the minimum amount required (in micro g/mL) to induce detectable cleavage of supercoiled pBR322 substrate to linear form (gyrase); conditions: read-out: MIC
How it was run: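 DNA gyrase A and B subunits were purified from E. coli overproducers. About 2 units of holoenzyme were incubated with pBR322 in Tris-HCl pH 7.5 containing MgCl2, spermidine, DTT, 0.2 mM ATP, BSA and tRNA. Drug was added as 2-fold serial dilutions, and reactions ran for 60 min at 25 °C. Reactions were stopped with SDS and proteinase K, then run on agarose and stained with ethidium. The endpoint was the lowest concentration giving detectable linear DNA.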

[5] = In vitro antibacterial activity against Aerobically grown Pasteurella haemolytica (59B018); conditions: Mannheimia haemolytica; how it was run: as §1
[6] = system: Bordetella bronchiseptica; assay: In vitro antibacterial activity against aerobically grown Bordetella bronchiseptica (73A009); how it was run: as §1

Compound | MIC (Staphylococcus aureus) | MIC (Pasteurella multocida) | MIC (Clostridium perfringens) | MIC [1] | MIC (Phocaeicola vulgatus) | MIC (Salmonella enterica) | MIC (Escherichia coli [2]) | MIC [3] | MIC (Trueperella pyogenes) | minimum concentration inducing gyrase-mediated DNA cleavage (Escherichia coli [4]) | MIC [5] | MIC [6]
O=C(O)c1cn(-c2ccc(F)cc2)c2cc(N3C[C@@H]4C[C@H]3CN4)c(F)cc2c1=O | 0.78 µg/mL (≈ 1.96 µM) | 0.02 µg/mL (≈ 0.0503 µM) | 0.2 µg/mL (≈ 0.503 µM) | 0.1 µg/mL (≈ 0.252 µM) | 3.13 µg/mL (≈ 7.88 µM) | 0.2 µg/mL (≈ 0.503 µM) | 0.1 µg/mL (≈ 0.252 µM) | 1.56 µg/mL (≈ 3.93 µM) | 3.13 µg/mL (≈ 7.88 µM) | 1.56 µg/mL | 0.1 µg/mL (≈ 0.252 µM) | > 1.56 µg/mL
O=C(O)c1cn(C2CC2)c2c(F)c(N3CCN4CCC3CC4)c(F)cc2c1=O | 0.05 µg/mL (≈ 0.128 µM) | 0.002 µg/mL (≈ 0.00514 µM) | 0.1 µg/mL (≈ 0.257 µM) | 0.01 µg/mL (≈ 0.0257 µM) | 0.1 µg/mL (≈ 0.257 µM) | 0.01 µg/mL (≈ 0.0257 µM) | 0.01 µg/mL (≈ 0.0257 µM) | 0.78 µg/mL (≈ 2 µM) | 0.39 µg/mL (≈ 1 µM) | 0.39 µg/mL | 0.01 µg/mL (≈ 0.0257 µM) | 0.39 µg/mL (≈ 1 µM)
CN1C[C@@H]2C[C@H]1CN2c1c(F)cc2c(=O)c(C(=O)O)cn(-c3ccc(F)cc3F)c2c1Cl | 0.2 µg/mL (≈ 0.431 µM) | 0.01 µg/mL (≈ 0.0216 µM) | 0.39 µg/mL (≈ 0.841 µM) | 0.1 µg/mL (≈ 0.216 µM) | 0.78 µg/mL (≈ 1.68 µM) | 0.39 µg/mL (≈ 0.841 µM) | 0.2 µg/mL (≈ 0.431 µM) | > 3.13 µg/mL | 3.13 µg/mL (≈ 6.75 µM) | 3.12 µg/mL | 0.1 µg/mL (≈ 0.216 µM) | > 1.56 µg/mL
CN1[C@@H]2CC[C@H]1CN(c1c(F)cc3c(=O)c(C(=O)O)cn(CCF)c3c1F)C2 | 1.56 µg/mL (≈ 3.95 µM) | 0.39 µg/mL (≈ 0.986 µM) | 0.78 µg/mL (≈ 1.97 µM) | 0.39 µg/mL (≈ 0.986 µM) | > 3.13 µg/mL | 1.56 µg/mL (≈ 3.95 µM) | 0.78 µg/mL (≈ 1.97 µM) | > 3.13 µg/mL | > 3.13 µg/mL | 0.39 µg/mL | 0.78 µg/mL (≈ 1.97 µM) | 6.25 µg/mL (≈ 15.8 µM)
CN1C[C@@H]2C[C@H]1CN2c1c(F)cc2c(=O)c(C(=O)O)cn(-c3ccc(F)cc3)c2c1F | 0.39 µg/mL (≈ 0.908 µM) | 0.02 µg/mL (≈ 0.0466 µM) | 0.39 µg/mL (≈ 0.908 µM) | 0.05 µg/mL (≈ 0.116 µM) | 3.13 µg/mL (≈ 7.29 µM) | 0.39 µg/mL (≈ 0.908 µM) | 0.2 µg/mL (≈ 0.466 µM) | 1.56 µg/mL (≈ 3.63 µM) | > 3.13 µg/mL | 0.39 µg/mL | 0.2 µg/mL (≈ 0.466 µM) | > 1.56 µg/mL
CN1[C@@H]2CC[C@H]1CN(c1cc3c(cc1F)c(=O)c(C(=O)O)cn3C)C2 | 0.2 µg/mL (≈ 0.579 µM) | 0.78 µg/mL (≈ 2.26 µM) | 1.56 µg/mL (≈ 4.52 µM) | 0.78 µg/mL (≈ 2.26 µM) | 12.5 µg/mL (≈ 36.2 µM) | 3.13 µg/mL (≈ 9.06 µM) | 3.13 µg/mL (≈ 9.06 µM) | 0.78 µg/mL (≈ 2.26 µM) | 3.13 µg/mL (≈ 9.06 µM) | 3.12 µg/mL | 0.2 µg/mL (≈ 0.579 µM) | > 25 µg/mL
CN1C[C@@H]2C[C@H]1CN2c1nc2c(cc1F)c(=O)c(C(=O)O)cn2-c1ccc(F)cc1 | 0.2 µg/mL (≈ 0.485 µM) | 0.02 µg/mL (≈ 0.0485 µM) | 0.39 µg/mL (≈ 0.946 µM) | 0.1 µg/mL (≈ 0.242 µM) | 3.13 µg/mL (≈ 7.59 µM) | 0.2 µg/mL (≈ 0.485 µM) | 0.2 µg/mL (≈ 0.485 µM) | 3.13 µg/mL (≈ 7.59 µM) | > 3.13 µg/mL | 1.56 µg/mL | 0.05 µg/mL (≈ 0.121 µM) | > 1.56 µg/mL
CCn1cc(C(=O)O)c(=O)c2cc(F)c(N3CCN4CCC3CC4)c(F)c21.Cl.O | 0.39 µg/mL | 0.1 µg/mL | 0.78 µg/mL | 0.05 µg/mL | 1.56 µg/mL | 0.2 µg/mL | 0.2 µg/mL | 1.56 µg/mL | > 3.13 µg/mL | 1.56 µg/mL | 0.2 µg/mL | 0.78 µg/mL
Cl.O.O=C(O)c1cn(CCF)c2cc(N3CCN4CCC3CC4)c(F)cc2c1=O | 0.78 µg/mL | 0.05 µg/mL | 0.2 µg/mL | 0.02 µg/mL | > 3.13 µg/mL | 0.1 µg/mL | 0.2 µg/mL | 1.56 µg/mL | > 3.13 µg/mL | 0.39 µg/mL | 0.02 µg/mL | 1.56 µg/mL
CN1C2CC[C@@H]1CCN(c1c(F)cc3c(=O)c(C(=O)O)cn(C4CC4)c3c1F)C2 | 0.2 µg/mL (≈ 0.496 µM) | 0.02 µg/mL (≈ 0.0496 µM) | 0.39 µg/mL (≈ 0.967 µM) | 0.1 µg/mL (≈ 0.248 µM) | 0.78 µg/mL (≈ 1.93 µM) | 0.1 µg/mL (≈ 0.248 µM) | 0.1 µg/mL (≈ 0.248 µM) | > 3.13 µg/mL | 1.56 µg/mL (≈ 3.87 µM) | 0.39 µg/mL | 0.1 µg/mL (≈ 0.248 µM) | > 1.56 µg/mL
CN1[C@@H]2CC[C@H]1CN(c1c(F)cc3c(=O)c(C(=O)O)cn(C4CC4)c3c1F)C2 | 0.39 µg/mL (≈ 1 µM) | 0.1 µg/mL (≈ 0.257 µM) | 0.78 µg/mL (≈ 2 µM) | 0.39 µg/mL (≈ 1 µM) | 25 µg/mL (≈ 64.2 µM) | 0.39 µg/mL (≈ 1 µM) | 0.2 µg/mL (≈ 0.514 µM) | 0.78 µg/mL (≈ 2 µM) | 1.56 µg/mL (≈ 4.01 µM) | 0.78 µg/mL | 0.1 µg/mL (≈ 0.257 µM) | 3.13 µg/mL (≈ 8.04 µM)
O=C(O)c1cn(-c2ccc(F)cc2)c2c(F)c(N3C[C@@H]4C[C@H]3CN4)c(F)cc2c1=O | 0.78 µg/mL (≈ 1.88 µM) | 0.1 µg/mL (≈ 0.241 µM) | 0.2 µg/mL (≈ 0.481 µM) | 0.1 µg/mL (≈ 0.241 µM) | > 3.13 µg/mL | 0.2 µg/mL (≈ 0.481 µM) | 0.1 µg/mL (≈ 0.241 µM) | 0.78 µg/mL (≈ 1.88 µM) | > 3.13 µg/mL | 0.78 µg/mL | 0.1 µg/mL (≈ 0.241 µM) | > 1.56 µg/mL
CN1C[C@@H]2C[C@H]1CN2c1cc2c(cc1F)c(=O)c(C(=O)O)cn2-c1ccc(F)cc1F | 0.1 µg/mL (≈ 0.233 µM) | 0.01 µg/mL (≈ 0.0233 µM) | 0.2 µg/mL (≈ 0.466 µM) | 0.005 µg/mL (≈ 0.0116 µM) | 0.78 µg/mL (≈ 1.82 µM) | 0.2 µg/mL (≈ 0.466 µM) | 0.1 µg/mL (≈ 0.233 µM) | > 3.13 µg/mL | 0.78 µg/mL (≈ 1.82 µM) | 0.78 µg/mL | 0.05 µg/mL (≈ 0.116 µM) | 1.56 µg/mL (≈ 3.63 µM)
CCn1cc(C(=O)O)c(=O)c2cc(F)c(N3CC[C@H]4CCC(C3)N4C)c(F)c21 | 0.78 µg/mL (≈ 1.99 µM) | 0.2 µg/mL (≈ 0.511 µM) | 3.13 µg/mL (≈ 8 µM) | 0.78 µg/mL (≈ 1.99 µM) | > 3.13 µg/mL | 1.56 µg/mL (≈ 3.99 µM) | 0.39 µg/mL (≈ 0.996 µM) | > 3.13 µg/mL | > 3.13 µg/mL | 3.12 µg/mL | 0.78 µg/mL (≈ 1.99 µM) | 1.56 µg/mL (≈ 3.99 µM)
CN1C2CC[C@@H]1CCN(c1cc3c(cc1F)c(=O)c(C(=O)O)cn3-c1ccc(F)cc1)C2 | 0.78 µg/mL (≈ 1.77 µM) | 0.2 µg/mL (≈ 0.455 µM) | 0.39 µg/mL (≈ 0.887 µM) | 0.78 µg/mL (≈ 1.77 µM) | > 3.13 µg/mL | > 1.56 µg/mL | 1.56 µg/mL (≈ 3.55 µM) | 0.13 µg/mL (≈ 0.296 µM) | > 3.13 µg/mL | 0.19 µg/mL | 1.56 µg/mL (≈ 3.55 µM) | > 1.56 µg/mL
CCn1cc(C(=O)O)c(=O)c2cc(F)c(N3C[C@@H]4C[C@H]3CN4)cc21 | > 1.56 µg/mL | 0.2 µg/mL (≈ 0.604 µM) | 0.39 µg/mL (≈ 1.18 µM) | 0.39 µg/mL (≈ 1.18 µM) | > 3.13 µg/mL | 0.39 µg/mL (≈ 1.18 µM) | 0.78 µg/mL (≈ 2.35 µM) | 1.56 µg/mL (≈ 4.71 µM) | 3.13 µg/mL (≈ 9.45 µM) | 3.12 µg/mL | 0.39 µg/mL (≈ 1.18 µM) | 1.56 µg/mL (≈ 4.71 µM)
